The text below walks through data of ChEMBL document CHEMBL3112391, “Ethoxysanguinarine Induces Inhibitory Effects and Downregulates CIP2A in Lung Cancer Cells” (ACS Med Chem Lett, 2014).

The subject of assay [1] is NCI-H1975. The assay can be described thus: Induction of apoptosis in human NCI-H1975 cells assessed as decrease in pro-caspase-8 protein expression at 1 to 2.5 uM after 24 hrs by Western blot analysis. The format is functional, cell-based. The essentials:
(§1)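 H1975 or A549 cells treated 24 h at various concentrations; lysates immunoblotted for apoptosis markers (PARP, caspases).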
For orientation: In western blotting, separated proteins are transferred to a membrane and probed.

Assay [2] deals with Protein CIP2A (Homo sapiens) (UniProt Q8TCG1). Briefly: Inhibition of CIP2A in human A549 cells assessed as induction of PP2A activity at 5 uM after 4 to 8 hrs by Western blot analysis. The format is cell-based. In outline:
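A549 cells exposed to 5 μM over a time course, lysed, and PP2A activity measured in the lysates.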

Assay [3] shares this target. The assay can be described thus: Induction of FLAG-tagged CIP2A (unknown origin) proteolysis transfected in human A549 cells after 4 to 12 hrs. The format is cell-based. The essentials:
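A549 cells transfected 24 h with Flag-CIP2A, then treated over a time course; whole-cell lysates probed with anti-Flag.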

The test system of assay [4] is NCI-H1975. The assay can be described thus: Induction of apoptosis in human NCI-H1975 cells assessed as PARP cleavage at 1.5 uM after 24 hrs by Western blot analysis in presence of pan-caspase inhibitor z-VAD.fmk. The format is functional, cell-based. In outline:
(§2)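 Cells pretreated 1 h with z-VAD-fmk (20 μM), then exposed for 24 h (H1975 at 1.5 μM, A549 at 5 μM); lysates immunoblotted for PARP and its cleavage fragment.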

In assay [5] the test system is A549. The assay can be described thus: Induction of apoptosis in human A549 cells assessed as PARP cleavage at 1 to 10 uM after 24 hrs by Western blot analysis. The format is functional, cell-based. The essentials: as §1
The test system of assay [6] is NCI-H1975. Briefly: Induction of apoptosis in human NCI-H1975 cells at 0.5 to 2.5 uM after 24 hrs by annexin V/propidium iodide staining-based flow cytometric analysis. The format is functional, cell-based. The essentials: (§3)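 H1975 or A549 cells treated 24 h at various concentrations; apoptosis scored by annexin V/propidium iodide staining and flow cytometry.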
On the technique in general: Flow cytometry measures light scatter and fluorescence of single cells or particles in a stream.

A further assay concerns NCI-H460. Briefly: Cytotoxicity against human NCI-H460 cells assessed as growth inhibition after 48 hrs by MTT assay. The format is functional, cell-based. Conditions: NCI-H460, 48 h. The essentials: (§4)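 Lung cancer cell lines (adenocarcinoma, squamous and large cell lines) exposed to 0.5−10 μM for 48 h; viability read by MTT; IC50 taken from the dose–response.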
The test system of assay [7] is A549. The assay can be described thus: Cytotoxicity against human A549 cells assessed as growth inhibition at 5 uM after 24 hrs by MTT assay in presence of pan-caspase inhibitor z-VAD.fmk. The format is functional, cell-based. In outline: (§5)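 Cells pretreated 1 h with z-VAD-fmk (20 μM), then exposed for 24 h (H1975 at 1.5 μM, A549 at 5 μM); viability by MTT.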
A general note: Formazan colour is commonly taken as a measure of viable cells.

Assay [8] has as its system A549. The assay can be described thus: Downregulation of CIP2A protein expression in human A549 cells at 3.5 to 10 uM after 24 hrs by Western blot analysis. The format is functional, cell-based. The essentials: (§6)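 H1975 or A549 cells incubated 24 h across a concentration series; whole-cell lysates immunoblotted for CIP2A, c-Myc, pAKT and total AKT.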
In assay [9] the test system is A549. The assay can be described thus: Induction of apoptosis in human A549 cells assessed as decrease in pro-caspase-8 protein expression at 1 to 10 uM after 24 hrs by Western blot analysis. The format is functional, cell-based. The essentials:
as §1

Assay [10] deals with NCI-H1975. The assay can be described thus: Downregulation of CIP2A protein expression in human NCI-H1975 cells at 1 to 2 uM after 24 hrs by Western blot analysis. The format is functional, cell-based. In outline:
as §6

Assay [11] concerns NCI-H1975. Briefly: Induction of apoptosis in human NCI-H1975 cells assessed as decrease in pro-caspase-9 protein expression at 1 to 2.5 uM after 24 hrs by Western blot analysis. The format is functional, cell-based. The essentials:
as §1

The test system of assay [12] is A549. The assay can be described thus: Induction of apoptosis in human A549 cells at 2.5 to 10 uM after 24 hrs by annexin V/propidium iodide staining-based flow cytometric analysis. The format is functional, cell-based. The essentials: as §3
In assay [13] the target is Protein CIP2A (Homo sapiens) (UniProt Q8TCG1). Briefly: Inhibition of CIP2A in human A549 cells assessed as downregulation of p-AKT protein expression at 1 to 10 uM after 24 hrs by Western blot analysis. The format is cell-based. The essentials:
as §6

Assay [14] concerns A549. Briefly: Induction of apoptosis in human A549 cells assessed as PARP cleavage at 5 uM after 24 hrs by Western blot analysis in presence of pan-caspase inhibitor z-VAD.fmk. The format is functional, cell-based. The essentials:
as §2

Assay [15] concerns the target Protein CIP2A (Homo sapiens) (UniProt Q8TCG1). Briefly: Inhibition of CIP2A in human A549 cells assessed as downregulation of c-Myc protein expression at 1 to 10 uM after 24 hrs by Western blot analysis. The format is cell-based. In outline:
as §6

Assay [16] is described as follows: Cytotoxicity against human 95-D cells assessed as growth inhibition after 48 hrs by MTT assay. The format is functional, cell-based. In outline:
as §4

The target in assay [17] is Protein CIP2A (Homo sapiens) (UniProt Q8TCG1). Briefly: Induction of CIP2A proteolysis in human A549 cells at 5 uM after 4 hrs in presence of protein synthesis inhibitor cycloheximide. The format is cell-based. In outline:
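A549 cells given 100 μg/mL cycloheximide with or without 5 μM test agent over a time course; whole-cell lysates probed for CIP2A.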

The test system of assay [18] is A549. The assay can be described thus: Induction of apoptosis in human A549 cells assessed as decrease in pro-caspase-9 protein expression at 1 to 10 uM after 24 hrs by Western blot analysis. The format is functional, cell-based. The essentials: as §1
In assay [19] the test system is NCI-H1975. Briefly: Cytotoxicity against human NCI-H1975 cells assessed as growth inhibition at 1.5 uM after 24 hrs by MTT assay in presence of pan-caspase inhibitor z-VAD.fmk. The format is functional, cell-based. The essentials:
as §5

Assay [20] is described as follows: Cytotoxicity against human SPC-A1 cells assessed as growth inhibition after 48 hrs by MTT assay. The format is functional, cell-based. The conditions noted are these: SPCA1, 48 h. In outline: as §4
Assay [21] concerns the target Protein CIP2A (Homo sapiens) (UniProt Q8TCG1). Briefly: Inhibition of CIP2A in human A549 cells assessed as potentiation of cisplatin-induced PARP cleavage at 3.5 uM after 24 hrs by Western blot analysis. The format is cell-based. The essentials: (§7)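 Cells cultured 24 h with test agent and/or cisplatin; lysates immunoblotted for PARP cleavage.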
Assay [22] has the same target. The assay can be described thus: Inhibition of CIP2A in human NCI-H1975 cells assessed as potentiation of cisplatin-induced cell growth inhibition at 1 uM after 24 hrs by MTT assay. The format is cell-based. In outline:
(§8)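 Cells treated 24 h with test agent, cisplatin or both (H1975: 1 μM with 10 μM cisplatin; A549: 3.5 μM with 20 μM cisplatin); viability by MTT.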

Assay [23] relates to NCI-H1975. The assay can be described thus: Induction of apoptosis in human NCI-H1975 cells assessed as PARP cleavage at 1 to 2.5 uM after 24 hrs by Western blot analysis. The format is functional, cell-based. In outline:
as §1

In assay [24] the target is Protein CIP2A (Homo sapiens) (UniProt Q8TCG1). Briefly: Inhibition of CIP2A in human NCI-H1975 cells assessed as potentiation of cisplatin-induced PARP cleavage at 1 uM after 24 hrs by Western blot analysis. The format is cell-based. The essentials:
as §7

Assay [25] has as its system NCI-H1975. The assay can be described thus: Cytotoxicity against human NCI-H1975 cells assessed as growth inhibition after 48 hrs by MTT assay. The format is functional, cell-based. Conditions: NCI-H1975, 48 h. In outline:
as §4

Assay [26] relates to A549. Briefly: Cytotoxicity against human A549 cells assessed as growth inhibition after 48 hrs by MTT assay. The format is functional, cell-based. Conditions: A549, 48 h. The essentials:
as §4

The test system of assay [27] is A549. The assay can be described thus: Cytotoxicity against human A549 cells assessed as growth inhibition at 5 uM after 24 hrs by MTT assay in presence of PP2A inhibitor okadaic acid. The format is functional, cell-based. In outline: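 A549 cells pretreated 2 h with okadaic acid (25 nM), then 5 μM test agent for 24 h; viability by MTT.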
The nature of assay [28]: Cytotoxicity against human GLC82 cells assessed as growth inhibition after 48 hrs by MTT assay. The format is functional, cell-based. The conditions noted are these: GLC82, 48 h. The essentials: as §4
Assay [29] relates to A549. Briefly: Downregulation of CIP2A protein expression in human A549 cells at 5 uM by Western blot analysis. The format is functional, cell-based. The conditions noted are these: TDE = time-dependent effect. In outline:
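A549 cells treated with 5 μM over a time course; lysates immunoblotted for CIP2A.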

Assay [30] is described as follows: Cytotoxicity against human L78 cells assessed as growth inhibition after 48 hrs by MTT assay. The format is functional, cell-based. Conditions: L78, 48 h. In outline: as §4
In assay [31] the target is Protein CIP2A (Homo sapiens) (UniProt Q8TCG1). The assay can be described thus: Inhibition of CIP2A in human A549 cells assessed as potentiation of cisplatin-induced cell growth inhibition at 3.5 uM after 24 hrs by MTT assay. The format is cell-based. The essentials:
as §8

The test system of assay [32] is A549. The assay can be described thus: Downregulation of CIP2A mRNA expression in human A549 cells at 1 to 10 uM after 24 hrs by RT-PCR analysis. The format is functional, cell-based. The essentials:
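CIP2A transcript measured by real-time quantitative RT-PCR after 24 h treatment.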

The target of assay [33] is Protein CIP2A (Homo sapiens) (UniProt Q8TCG1). The assay can be described thus: Inhibition of CIP2A in human NCI-H1975 cells assessed as downregulation of c-Myc protein expression at 1 to 2.5 uM after 24 hrs by Western blot analysis. The format is cell-based. The essentials:
as §6

The target is the same in assay [34]. Briefly: Inhibition of CIP2A in human NCI-H1975 cells assessed as downregulation of p-AKT protein expression at 1 to 2.5 uM after 24 hrs by Western blot analysis. The format is cell-based. In outline:
as §6

Assay [35] concerns A549. Briefly: Downregulation of CIP2A mRNA expression in human A549 cells after 24 hrs by RT-PCR analysis. The format is functional, cell-based. In outline: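 Cells exposed to ESG for 24 h. CIP2A transcript level was measured by real-time quantitative RT-PCR.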
In assay [36] the test system is A549. Briefly: Downregulation of CIP2A protein expression in human A549 cells after 24 hrs by Western blot analysis. The format is functional, cell-based. The essentials:
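A549 cells were incubated with ESG at a series of concentrations, including 3.5 and 10 μM, for 24 h. Cell lysates were immunoblotted for CIP2A.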

For assay [37], the system named is NCI-H1975. Briefly: Downregulation of CIP2A protein expression in human NCI-H1975 cells after 24 hrs by Western blot analysis. The format is functional, cell-based. In outline:
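H1975 cells were incubated with ESG at a series of concentrations, including 1 and 2 μM, for 24 h. Cell lysates were Western blotted with anti-CIP2A antibody.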

The source made the active and inactive calls. The calls are words filed in the database; no cut-off is given here.

Usually IC50 stands for the concentration at which inhibition is half-maximal. As to `CCOC1c2c(ccc3c2OCO3)-c2ccc3cc4c(cc3c2N1C)OCO4` (stereo not given), the outcome (in the assay on NCI-H1975 [1]; in assay [3]; in the assay with A549 [5]; with NCI-H1975 [6]; in the assay on A549 [8]; in the assay with A549 [9]) was Active. The result (with NCI-H1975 [10]; in the assay on NCI-H1975 [11]; in the assay with A549 [12]; in assay [17]; in the assay on A549 [18]; in the assay on NCI-H1975 [23]) was Active. Also, the result in the assay on A549 [32] was Active. Also, the inhibition entry in assay [2], in assay [13], in assay [15], in assay [21], in assay [22] and in assay [24] was “Active” throughout. In addition, the inhibition entry in [31], in [33] and in assay [34] was “Active” each time. The result in the assay with NCI-H1975 [4] and with A549 [14] was inactive. For the same molecule, the half-inhibitory concentration (IC50) stood at 1.56 µM in the assay on NCI-H460; 2 µM in assay [16]; 1.1 µM in assay [20]; 1.29 µM in the assay on NCI-H1975 [25]; 2.74 µM with A549 [26]; 1.3 µM in assay [28]. For the same molecule, the IC50 in [30] was 1 µM. For the same molecule, the “growth inhibition (GI)” value with A549 [7], in the assay with NCI-H1975 [19] and in the assay on A549 [27] was “inactive” each time. The Activity entry in the assay with A549 [29] was “tde”.
Take `C=C1C(=O)[C@]23[C@H](O)[C@H]1CC[C@H]2[C@@]12CO[C@@]3(O)C[C@@H]1C(C)(C)CC[C@@H]2OC(C)=O` [RABDOCOETSIN B]: the result in the assay with A549 [35], in the assay with A549 [36] and in the assay on NCI-H1975 [37] was Active. Moreover, the IC50 was found to be 10.3 µM with NCI-H1975 [25] and 14.2 µM in the assay with A549 [26].
